Test results published in publication PMC3668529 (FEBS Open Bio, 2013).
Like-named read-outs stand apart in the source and are kept apart here.

Tests used:
rCPT-2 [1] = molecular target: T1, rCPT-2 (Rattus norvegicus, UniProt P18886); test: rCPT-2 activity assay, spectrophotometric with DTNB; format: biochemical; details: diluted lysate, 30 °C, reverse reaction, no additional β-OG
T1 sequence (P18886 26-658): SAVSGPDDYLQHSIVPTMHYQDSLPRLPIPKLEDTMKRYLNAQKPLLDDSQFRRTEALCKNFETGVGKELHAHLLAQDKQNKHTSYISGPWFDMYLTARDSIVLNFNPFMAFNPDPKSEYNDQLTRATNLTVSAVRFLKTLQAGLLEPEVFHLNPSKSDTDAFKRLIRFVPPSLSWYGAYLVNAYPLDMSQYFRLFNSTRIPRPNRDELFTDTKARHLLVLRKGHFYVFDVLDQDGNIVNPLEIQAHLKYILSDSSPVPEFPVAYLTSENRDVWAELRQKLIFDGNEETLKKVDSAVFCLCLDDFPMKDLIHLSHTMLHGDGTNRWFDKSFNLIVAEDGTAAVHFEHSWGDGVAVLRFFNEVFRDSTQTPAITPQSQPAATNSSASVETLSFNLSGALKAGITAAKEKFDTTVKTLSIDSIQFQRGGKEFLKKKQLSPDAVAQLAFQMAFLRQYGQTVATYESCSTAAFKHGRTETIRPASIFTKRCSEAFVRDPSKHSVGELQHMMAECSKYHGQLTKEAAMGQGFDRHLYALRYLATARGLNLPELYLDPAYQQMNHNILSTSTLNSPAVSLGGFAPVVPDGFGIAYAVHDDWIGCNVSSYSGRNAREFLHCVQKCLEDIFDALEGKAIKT
Outline: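 The reverse reaction was run at 30 °C with crude Pichia pastoris lysate (30 nM enzyme) in 25 mM Tris–HCl pH 7.4, 120 mM KCl and 1 mM EDTA, without added β-OG. Substrates were 500 μM carnitine and 80 μM palmitoyl-CoA. Released CoA-SH was detected with DTNB by absorbance at 410 nm (ε 13,600 M−1 cm−1). Inhibitors were titrated from 10 mM DMSO stocks.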

rCPT-2 [2] = molecular target: T1, rCPT-2; test: Isothermal titration calorimetry; format: binding
Outline: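 Inhibitor (100–300 μM, from 10 mM DMSO stock, in identical buffer) was injected in 10 μL steps. ΔH0, K and n came from a 1:1 fit, with ΔG0 and ΔS0 calculated. ΔCp0 came from runs at several temperatures. Proton transfer was tested with HEPES, Bicine or Tris buffers at pH 8 and 10 °C, fitting ΔHobs against buffer ionization enthalpy by linear regression.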

[3] = ITC demicellization of β-OG with and without co-dissolved inhibitor; format: physicochemical; details: for CMC / TΔSmic0 / ΔGmic0 / ΔHmic0: absence of rCPT-2
Outline: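 Syringe held 300 mM β-OG with 1% or 7.5% (v/v) DMSO, with or without 0.75 mM inhibitor, in 25 mM Tris/HCl pH 8, 150 mM NaCl, 2 mM TCEP, degassed 10 min. Injected stepwise into buffer. Initial constant heats gave ΔHdemic0 (ΔHmic0 of opposite sign). Curves simulated with a cooperative association model. CMC taken as midpoint, ΔGmic0 = RT lnCMC, ΔCp0 from linear fits of ΔHmic0 versus temperature.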

rCPT-2 [4] = molecular target: T1, rCPT-2; test: Differential scanning calorimetry; format: binding
Outline: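 Thermal unfolding was run by DSC at a scan rate of 30 °C/h. The reference cell held buffer, with a buffer–buffer blank as baseline. Transition midpoints were read from the curves.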

rCPT-2 [5] = molecular target: T1, rCPT-2; test: Binding site by X-ray crystallography and manual docking; details: crystal structures and docking models
Outline: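 Crystals were cryo-protected or oil-exchanged, flash frozen, and data collected at 100 K. Ligands were placed by manual modelling into the structure, then energy-minimised with protein atoms constrained.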

rCPT-2 [6] = molecular target: T1, rCPT-2; details: octanoyl-CoA as substrate, competitive; cited from earlier work
[7] = cited from earlier work

Compound: CCCCCCCCCCCCCCNC(=O)N[C@H](CC(=O)[O-])C[N+](C)(C)C [Inhibitor 4, reference compound]
- IC50 (rCPT-2 [1]): 0.38 µM
- Kd (rCPT-2 [2]; ITC, 10 °C, 25 mM Tris/HCl pH 8, 1% β-OG, 1% DMSO): 10.5 ± 3.3 µM
- TΔS^0 (rCPT-2 [2]; ITC, 10 °C, Tris/HCl pH 8): -13.8 ± 2.1 kJ/mol
- ΔG^0 (rCPT-2 [2]; ITC, 10 °C, Tris/HCl pH 8): -27.2 ± 1.3 kJ/mol
- ΔH^0 (rCPT-2 [2]; ITC, 10 °C, Tris/HCl pH 8): -41 ± 2.9 kJ/mol
- Kd (rCPT-2 [2]; ITC, 37 °C, Tris/HCl pH 8): 20 µM
- TΔS^0 (rCPT-2 [2]; ITC, 37 °C, Tris/HCl pH 8): -15.5 kJ/mol
- ΔG^0 (rCPT-2 [2]; ITC, 37 °C, Tris/HCl pH 8): -24.7 kJ/mol
- ΔH^0 (rCPT-2 [2]; ITC, 37 °C, Tris/HCl pH 8): -39.7 kJ/mol
- sign of the reaction enthalpy (rCPT-2 [2]; Tris/HCl pH 8): exothermic
- molar heat capacity change ΔCp0 of binding (rCPT-2 [2]; Tris/HCl pH 8, temperature dependence of ΔH^0): 11 cal/mol K
- Kd (rCPT-2 [2]; read-out: dissociation constants determined by ITC): 20 µM
- effect on the CMC of β-OG ([3]; 7.5% (v/v) DMSO, compared to β-OG alone): slightly increase
- CMC ([3]; 14 °C): 35.1 mM
- TΔSmic0 ([3]; 14 °C): 13.6 kJ/mol
- ΔGmic0 ([3]; 14 °C): -7.95 kJ/mol
- CMC ([3]; 25 °C): 31.3 mM
- TΔSmic0 ([3]; 25 °C): 12.2 kJ/mol
- ΔGmic0 ([3]; 25 °C): -8.54 kJ/mol
- ΔHmic0 ([3]; 25 °C): 3.68 kJ/mol
- CMC ([3]; 30 °C): 31.0 mM
- TΔSmic0 ([3]; 30 °C): 11.1 kJ/mol
- ΔGmic0 ([3]; 30 °C): -8.7 kJ/mol
- ΔHmic0 ([3]; 30 °C): 2.38 kJ/mol
- CMC ([3]; 45 °C): 31.0 mM
- TΔSmic0 ([3]; 45 °C): 7.28 kJ/mol
- ΔGmic0 ([3]; 45 °C): -9.16 kJ/mol
- ΔHmic0 ([3]; 45 °C): -1.88 kJ/mol
- midpoint of the thermal unfolding transition of rCPT-2 (rCPT-2 [4]; 14 μM rCPT-2, 100 μM inhibitor): 49.8 °C
- total unfolding enthalpy of rCPT-2 (rCPT-2 [4]; interval 30–55 °C, protein in excess of inhibitor): 5314 kJ/mol
- stability increase of rCPT-2 (rCPT-2 [4]; with versus without inhibitor): ~3 °C
- rCPT-2 (binding site) (rCPT-2 [5]): Acylcarnitine site

Compound: CCCCCCCCO[C@@H]1O[C@H](CO)[C@@H](O)[C@H](O)[C@H]1O [β-OG, β-octyl glucoside]
- CMC ([3]; 14 °C): 32.8 mM
- TΔSmic0 ([3]; 14 °C): 13.7 kJ/mol
- ΔGmic0 ([3]; 14 °C): -8.12 kJ/mol
- ΔHmic0 ([3]; 14 °C): 5.56 kJ/mol
- CMC ([3]; 30 °C): 27.8 mM
- TΔSmic0 ([3]; 30 °C): 11.5 kJ/mol
- ΔGmic0 ([3]; 30 °C): -9 kJ/mol
- ΔHmic0 ([3]; 30 °C): 2.51 kJ/mol
- CMC ([3]; 37 °C): 28.6 mM
- TΔSmic0 ([3]; 37 °C): 9.79 kJ/mol
- ΔGmic0 ([3]; 37 °C): -9.12 kJ/mol
- ΔHmic0 ([3]; 37 °C): 0.669 kJ/mol
- ΔHmic0 ([3]; 45 °C): -2.26 kJ/mol
- molar heat capacity change of micelle formation ΔCp0 ([3]; slopes of ΔHmic0 versus temperature, with and without inhibitors): −60 to −90 cal/mol K
- Ki (rCPT-2 [6]): 15000 µM

Compound: cinnamycin
- binding constants of the PE–cinnamycin complex, times smaller in the β-OG environment [7]: 10–100 times
- free energy of binding ΔG^0, less negative in β-OG micelles than in the aqueous phase [7]: 4.2 to 10.5 kJ/mol
